Measurements collected from several papers.
Protocols differ between the studies behind these lines.
Organism: Mycobacterium tuberculosis
Read-out: microbial growth

| Structure (SMILES) | assay | test system | conditions | MIC |
| --- | --- | --- | --- | --- |
| CC1SC2(CCCC2)N(NC(=O)c2[nH]c3ccc(Cl)cc3c2-c2ccccc2)C1=O (stereo not shown) | – | ATCC27294 H37RV | – | 250 µM |
| O=C(Nc1ccc2c(c1)OC(F)(F)O2)Nc1ccc(Cl)c(C(F)(F)F)c1 | – | H37RV | – | 2 µM |
| COC(=O)c1cc(-c2cccc(NC(=O)Nc3ccccc3OC)c2)on1 | – | ATCC27294 H37RV | 7 days | 0.5 µg/mL |
| CN(CC[C@H](N)CC(=O)N[C@H]1C=C[C@H](n2ccc(N)nc2=O)O[C@@H]1C(=O)O)C(=N)N | – | H37RA | – | > 50 µM |
| C=C[C@@H](O)C#CC#C[C@@H](O)/C=C\CCCCCCC | resazurin | ATCC27294 H37RV | 7 days | 26.7 µg/mL |
| Cc1c(Cc2ccc(F)cc2F)c(=O)n2c([nH]c3ccccc32)c1C#N | broth dilution | H37RV | – | 1 µg/mL |
| O=C1C(=NNc2nc(-c3ccccc3)cs2)C(N=Cc2ccccc2)=NN1c1ccccc1 | resazurin | H37RV | 5 days | 13.9 µM |
| CC(C)=CCC/C(C)=C/COCCOC1C2CC3CC(C2)CC1C3 (stereo not shown) | – | – | – | 50 µg/mL |
| O=C1NN=C(N=Cc2ccccc2O)C1=NNn1c(-c2ccccc2)nc2ccccc2c1=O | resazurin | H37RV | – | 13.8 µM |
| CC[C@@H](CO)NCCN[C@@H](CC)CO | – | H37RV | 5 days | 6.6 µM |
| Cc1ccn2c(C(=O)NCc3ccc(S(F)(F)(F)(F)F)cc3)c(C)nc2c1 | – | H37RV | 5 days | 0.25 µM |
| Cc1cc(N)c2ccccc2[n+]1CCCCCCCCCC[n+]1c(C)cc(N)c2ccccc21 | broth dilution | – | – | 1.2 µg/mL |
| COc1cc(C=NC2=NN(c3ccccc3)C(=O)C2=NNc2nc(-c3ccccc3)cs2)ccc1O | resazurin | H37RV | – | 12.5 µg/mL |
| Cc1ccc(C)n1-c1ccc(-c2nnc(S)s2)cc1 | broth dilution | H37RV | 21 days | 1 µg/mL |
| COC(=O)c1cc(-c2cccc(NC(=S)Nc3ccc(F)cc3F)c2)on1 | – | ATCC27294 H37RV | 7 days | 2 µg/mL |
| CC[C@H]1OC(=O)[C@H](C)[C@@H](O[C@H]2C[C@@](C)(OC)[C@@H](O)[C@H](C)O2)[C@H](C)[C@@H](O[C@@H]2O[C@H](C)C[C@H](N(C)C)[C@H]2O)[C@](C)(OC)C[C@@H](C)C(=O)[C@H](C)[C@@H](O)[C@]1(C)O | resazurin | H37RA | 14 days | 8 µg/mL |
| NNC(=O)c1ccncc1 | – | ATCC27294 H37RV | – | 0.05 µg/mL |
| c1ccc(-c2nc3cc(Nc4nccn4-c4cc(NC5CCCC5)ncn4)ccc3[nH]2)cc1 | – | W4 | – | > 20 µM |
| COc1ccc2cc1Oc1cc(ccc1OC)CCC(N[C@H]1CCCc3ccccc31)CCCC2 (stereo partly shown) | broth dilution | H37RV | – | > 100 µg/mL |
| O=c1nc(N2CCN(CC3CCCCC3)CC2)sc2c([N+](=O)[O-])cc(C(F)(F)F)cc12 | resazurin | H37RV | – | 0.002 µM |
| CCCCCCC/C=C\C(O)C#CC#CC(=O)CCOC (stereo not shown) | resazurin | ATCC35801 ERDMAN | 7 days | > 60 µg/mL |
| COC(=O)c1cc(-c2cccc(NC(=O)Nc3ccc(C)c(Cl)c3)c2)on1 | – | ATCC27294 H37RV | 7 days | 16 µg/mL |

| Structure (SMILES) | assay | test system | conditions | MIC |
| --- | --- | --- | --- | --- |
| CO[C@H]1/C=C/O[C@@]2(C)Oc3c(C)c(O)c4c(O)c(c(/C=N/N5CCN(C)CC5)c(O)c4c3C2=O)NC(=O)/C(C)=C\C=C\[C@H](C)[C@H](O)[C@@H](C)[C@@H](O)[C@@H](C)[C@H](OC(C)=O)[C@@H]1C | – | H37RV | – | 0.05 µg/mL |
| O=C1C(=NNc2nc(-c3ccccc3)cs2)C(N=Cc2cccc(Cl)c2)=NN1c1ccccc1 | resazurin | H37RV | 5 days | 12.9 µM |
| COC(=O)c1cc(-c2cccc(NC(=O)Nc3cccc(Cl)c3Cl)c2)on1 | – | ATCC27294 H37RV | 7 days | 0.5 µg/mL |
| COc1ccc(Cc2c(C)c(C#N)c3[nH]c4ccccc4n3c2=O)cc1 | broth dilution | H37RV | – | 0.25 µg/mL |
| O=[N+]([O-])c1cn2c(n1)OC[C@@H](OCc1ccc(N3CCCCC3)cc1)C2 | – | H37RV | – | 0.4 to 0.8 µg/mL |
| CC(C)[C@H]1CO[C@]23CCN(Cc4ccccc4)C[C@H]2CCC(=O)N13 | – | H37RV | 7 days | 7.3 µM |
| O=C(NN1C(=O)CSC12CCC(c1ccccc1)CC2)c1[nH]c2ccc(Cl)cc2c1-c1ccccc1 (stereo not shown) | – | ATCC27294 H37RV | – | 3.9 µM |
| C[C@H]1COc2c(N3CCN(C)CC3)c(F)cc3c(=O)c(C(=O)O)cn1c23 | resazurin | H37RA | 14 days | 0.12 µg/mL |
| Cc1ccc(C)n1-c1ccc(-c2nnc(-c3ccc(N(C)C)cc3)[nH]2)cc1 | broth dilution | H37RV | 21 days | 16 µg/mL |
| CC(C)[C@H]1CO[C@]23CCN(Cc4ccc(C(F)(F)F)cc4)C[C@H]2CCC(=O)N13 | resazurin | H37RV | 7 days | 0.13 µM |
| COC(=O)c1cc(-c2cccc(NC(=S)Nc3ccc(F)cc3)c2)on1 | – | ATCC27294 H37RV | 7 days | 4 µg/mL |
| CC1CCCC2(C1)SCC(=O)N2NC(=O)c1[nH]c2ccc(Cl)cc2c1-c1ccccc1 (stereo not shown) | – | ATCC27294 H37RV | – | 16 µM |
| CCc1nc2ccc(Cl)cn2c1C(=O)NCc1cccc(S(F)(F)(F)(F)F)c1 | – | H37RV | 5 days | 0.28 µM |
| Cc1ccc(C)n1-c1ccc(-c2nnco2)cc1 | broth dilution | H37RV | 21 days | 4 µg/mL |
| CCOC(=O)c1cc(-c2cccc(NC(=O)Nc3ccc(Cl)c(Cl)c3)c2)on1 | – | ATCC27294 H37RV | 7 days | 1 µg/mL |
| C[C@@H]([C@H](N)C(=O)N[C@H](C(=O)O)[C@H]1O[C@@H](n2ccc(=O)[nH]c2=O)[C@H](O)[C@@H]1O)[C@H](O)c1ccc(O)cn1 | – | H37RV | 14 days | > 50 µg/mL |
| COC(=O)c1cc(-c2cccc(NC(=O)Nc3cccc(Cl)c3)c2)on1 | – | ATCC27294 H37RV | 7 days | 0.5 µg/mL |
| CC1SC2(CCCCC2)N(NC(=O)c2[nH]c3ccc(Cl)cc3c2-c2ccccc2)C1=O (stereo not shown) | – | ATCC27294 H37RV | – | 250 µM |
| N#Cc1cc(C(F)(F)F)cc2c(=O)nc(N3CCN(CC4CCC4)CC3)sc12 | resazurin | H37RV | – | > 2 µM |
| CN(C)c1ccc(C=NC2=NN(c3ccccc3)C(=O)C2=NNc2nc(-c3ccccc3)cs2)cc1 | resazurin | H37RV | – | 6.25 µg/mL |
| COC(=O)c1cc(-c2cccc(NC(=O)Nc3ccc(Cl)c(Cl)c3)c2)on1 | – | ATCC27294 H37RV | 7 days | 0.25 µg/mL |
